SUMO1 PPI mod: alters human SUMO1 binding to SIM partners; P63165; SUMO1 binding to a labelled peptide, TR-FRET, 1 h; inhibition, % at 20 µM; 360,000 compounds, 0.33% hits; AID 602429; in the data active means inhibition above about 37%
Target sequence (P63165 whole entry, looked up): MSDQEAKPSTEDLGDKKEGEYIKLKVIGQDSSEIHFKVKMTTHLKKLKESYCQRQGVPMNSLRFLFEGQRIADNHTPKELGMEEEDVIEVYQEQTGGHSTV
LMPTP inh: blocks human LMPTP phosphatase. AID 651560. 360,000 compounds, 0.22% hits. recombinant LMPTP-A, OMFP fluorogenic substrate, fluorescence intensity. P24666. inhibition, % at 20 µM;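 active means compounds that cut the enzyme signal by at least half of the control window in the single-dose screen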;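 further: plate controls were DMSO wells with enzyme plus substrate for no effect and substrate without enzyme for full effect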
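Test system: LMPTP-A, protein tyrosine phosphatase of low molecular weight; Input: 0.625 nM enzyme; Incubation: 50 min dark incubation at room temperature; Signal: endpoint fluorescence intensity from OMFP dephosphorylation; Read-out basis: % inhibition versus control wells.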
DNMT1 block: DNMT1 (human) enzyme inhibition | P26358 | AID 588458 | 360,000 compounds, 0.83% hits | DNMT1 molecular beacon, Hinp1I cleavage, fluorescence | inhibition (reported as % activation of signal), % at 10 µM; in the data active means inhibition above about 50%
Scp1 inh: inhibitors of human Scp-1 phosphatase | AID 493091 | Q9GZU7 | Recombinant Scp1, phosphopeptide, malachite green phosphate absorbance | 340,000 compounds, 0.88% hits | inhibition, % at 20 µM;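 active means inhibition above about 50% at 20 µM, limit read from the data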;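 further: plate controls were DMSO wells with enzyme for no effect and wells lacking enzyme for full effect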
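System: truncated SCP-1 phosphatase (76-261aa); medium: Tris acetate buffer pH 5.5 with MgCl2 and Tween-20; incubation: 45 min room-temperature reaction, 5 min colour, 30 min stabiliser; compound: single 20 µM dose, 1% DMSO; reagent: Phosphorylated 17-residue peptide substrate; read-out: % inhibition at 20 µM; technique: colorimetric free-phosphate detection, absorbance 630 nm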
NadD block: inhibitors of Staphylococcus aureus NadD. 360,000 compounds, 0.78% hits. inhibition, % at 20 µM. purified NadD enzyme, colorimetric absorbance read-out; in the data active means inhibition above about 26%
STEP inh: inhibitors of human striatal-enriched phosphatase STEP; inhibition, % at 20 µM; 360,000 compounds, 0.25% hits; P54829; recombinant STEP, OMFP fluorogenic substrate, fluorescence; AID 588621;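 active means inhibition at 20 µM, scaled per plate between control wells, above about 37%, limit read from the data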;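 further: 0% = DMSO with enzyme and substrate and 100% = substrate only without enzyme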
Target sequence (P54829 whole entry, looked up): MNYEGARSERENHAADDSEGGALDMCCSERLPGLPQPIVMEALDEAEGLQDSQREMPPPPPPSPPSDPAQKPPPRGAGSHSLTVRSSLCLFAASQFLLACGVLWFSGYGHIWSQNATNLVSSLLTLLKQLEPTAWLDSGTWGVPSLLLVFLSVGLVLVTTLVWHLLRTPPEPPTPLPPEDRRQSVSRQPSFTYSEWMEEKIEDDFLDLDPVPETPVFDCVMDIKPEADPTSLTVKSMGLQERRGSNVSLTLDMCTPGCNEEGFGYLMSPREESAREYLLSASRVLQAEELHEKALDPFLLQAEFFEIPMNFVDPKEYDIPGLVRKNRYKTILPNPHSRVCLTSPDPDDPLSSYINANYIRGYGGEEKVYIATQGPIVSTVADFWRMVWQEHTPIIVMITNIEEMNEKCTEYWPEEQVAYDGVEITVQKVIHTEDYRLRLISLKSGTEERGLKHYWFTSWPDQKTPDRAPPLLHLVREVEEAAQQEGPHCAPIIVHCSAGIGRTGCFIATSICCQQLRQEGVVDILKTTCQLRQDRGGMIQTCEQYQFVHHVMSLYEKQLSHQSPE
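material = STEP tyrosine phosphatase | reagent = fluorogenic phosphatase substrate OMFP at 25 µM final | doses = single compound dose of 20 µM, 1% DMSO final | schedule = 20 min reaction, room temperature, in the dark | measured by = fluorescence, 480/540 nm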
Scp-1 conf: confirmation of human Scp-1 phosphatase inhibitors; shares compounds with Scp1 inh; recombinant SCP-1 catalytic domain, phosphate release, malachite green absorbance; inhibition, % at 20 µM; 2,500 compounds, 61% hits; AID 540281;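 further: plate controls were DMSO with enzyme for no effect and buffer wells lacking enzyme for full effect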
Scp-1 MG ctr: counter-screen for Scp-1 inhibitors: colorimetric interference | shares compounds with Scp1 inh | Colorimetric interference counterscreen, malachite green absorbance 630 nm | apparent inhibition (interference), % at 20 µM | 2,500 tested, under 10 active;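 further: compounds added after enzyme reaction finished so only phosphate colour detection is probed; plate controls were DMSO wells with completed Scp-1 reaction for no effect and substrate wells lacking enzyme for full effect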
Scp1 DSF: validation of human Scp-1 inhibitors by thermal shift binding. shares compounds with Scp1 inh. Recombinant SCP1, Sypro Orange thermal shift Tm. thermal shift relative to vanadate control, % at 40 µM. 1,500 compounds, 25% hits. AID 540329;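 active means substances whose mean melting-temperature shift, as a percentage of the reference inhibitor's shift, reaches about 5.3%, limit read from the data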;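 further: 0% = Tm of DMSO wells and 100% = Tm with sodium orthovanadate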
* marks the source's active call; other numbers are inactive results; x = not tested or not shown. Sampled rows, rich in hits. Any-hit rate of the full collection: about 2.3%.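 How the source made its calls, unless noted: active means inhibition of at least 30% at 20 µM; inactive means the rest.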

SMILES | SUMO1 PPI mod | LMPTP inh | DNMT1 block | Scp1 inh | NadD block | STEP inh | Scp-1 conf | Scp-1 MG ctr | Scp1 DSF
c1ccc(C[C@H]2CN=C(Nc3ccccc3)N2CC2CCCC2)cc1 | -3.2 | 1.2 | x | x | -1.0 | x | x | x | x
CCOC(=O)C1(Cc2ccccc2C(F)(F)F)CCN(C2CCN(C(C)=O)CC2)CC1 | -3.1 | 1.7 | 0.6 | -7.0 | -1.2 | -1.5 | x | x | x
CCOc1ccc(-c2nnn(CC(=O)NCc3ccccc3)n2)cc1 | 2.2 | 1.8 | 4.4 | 57.2* | -6.4 | 0.6 | -9.0 | -21.6 | x
O=C(COc1ccc(OCc2ccccc2)cc1)NC1CCOC1=O (centres undefined) | 1.7 | -2.4 | -1.6 | 85.0* | 1.2 | -1.0 | -18.8 | -19.5 | x
CC(C)C[C@@H](CN1CCC[C@@H]1CN1C(=S)NC[C@@H]1Cc1ccccc1)N1C[C@H](Cc2ccc(O)cc2)N(CCc2ccccc2)C1=S | 2.0 | 1.4 | -21.5 | x | 19.3 | 2.1 | x | x | x
O=C(Nc1ccccc1[N+](=O)[O-])OCC=Cc1ccccc1 | -24.2 | 1.8 | 0.6 | x | -0.2 | 1.5 | x | x | x
COc1cccc2cc(C(=O)NCc3ccco3)c(=O)oc12 | -16.5 | -1.6 | -0.8 | -2.7 | -0.7 | -1.4 | x | x | x
O=C(O)Cc1ccc(-n2cccc2)cc1 | 7.7 | 4.1 | 96.1* | 79.8* | 8.2 | 2.5 | 53.2* | -17.5 | -6.3
Fc1cc(F)cc(-c2c(-c3ccccc3)ncc3ccc(F)cc23)c1 | 6.9 | 4.2 | 27.1 | 85.1* | 12.9 | 0.3 | 38.4* | -12.6 | -25.0
CCC(C)[C@H](N)C(=O)N[C@H]1CCC2C3CC=C4C[C@@H](O)CC[C@]4(C)C3CC[C@@]21C (some centres undefined) | -8.5 | -0.7 | -1.1 | x | -9.2 | -0.5 | x | x | x
O=[N+]([O-])c1ccc2cc[nH]c2c1 | 1.3 | 6.2 | 34.5 | 61.4* | 4.4 | 2.2 | 25.0 | -4.0 | x
O=C(CC1Oc2ccccc2NC1=O)NCCCN1CCCC1=O (centres undefined) | 4.1 | 3.1 | 1.4 | -12.2 | 1.0 | -1.8 | -12.9 | -13.7 | x
O=C(NC12CC3CC(CC(C3)C1)C2)c1cnccn1 | -2.6 | 0.3 | 10.7 | 50.5* | -1.3 | 2.9 | 27.4 | -10.9 | x
CCCNC(=S)Nc1ccc(F)cc1F | 1.5 | -2.5 | -1.4 | -1.2 | 2.2 | -1.2 | x | x | x
O=c1[nH]c(/C=C\c2ccc(O)c(O)c2)nc(O)c1[N+](=O)[O-] | 3.3 | -1.1 | 13.8 | 23.0 | 1.6 | 5.2 | 45.0* | -1.9 | 6.2*
CN(C)CC(C)(C)CNS(=O)(=O)c1cccc(Cl)c1Cl | -2.7 | -1.7 | -0.9 | 69.6* | 13.5 | -5.0 | 12.0 | -22.1 | x
COc1ccc(N2CCN(Cc3nc4scc(-c5cccs5)c4c(=O)[nH]3)CC2)cc1 | -1.7 | -0.4 | -1.4 | -4.2 | 3.3 | 1.3 | x | x | x
COc1ccc(NC(=O)CN2C(=O)C(c3ccccc3)=NC23CCCCCC3)cc1 | -2.4 | 1.0 | 2.6 | 58.6* | 1.1 | 0.3 | -25.8 | -22.8 | x
Cc1ccc(Cl)cc1N1CCN(c2cccc[n+]2C)CC1 | 1.0 | -0.1 | 9.2 | 98.9* | 14.2 | -1.8 | -3.8 | -7.6 | x
O=C(CCN1CCOCC1)Nc1ccc(Cl)cc1 | 2.6 | -1.9 | 1.1 | -2.0 | -3.8 | -4.1 | x | x | x
Cc1ccc2nc(Cl)c(C3CC(c4cccs4)=NN3C(=O)CCCC(=O)O)cc2c1 (centres undefined) | -10.2 | 1.3 | -0.5 | 96.1* | 6.2 | 25.4 | 85.0* | -11.2 | -13.2
CN(Cc1c(F)cccc1Cl)C(=O)CCc1c[nH]c2ccccc12 | 0.1 | 2.1 | 0.7 | -0.8 | -2.8 | -0.1 | x | x | x
C=CC[C@H](CC(=O)NCCO)C(=O)NC[C@@H](OC(=O)[C@@H](CC=C)CC(=O)OC(C)(C)C)c1ccccc1 | 6.8 | -2.8 | 3.8 | -2.7 | -0.6 | 0.2 | x | x | x
Cc1cc(C)cc(NC(=S)N2CCC(NC(=O)c3ccccc3C)CC2)c1 | -1.6 | 0.5 | 0.8 | 4.6 | -1.1 | 0.0 | x | x | x
O=C(NCCc1nc2ccccc2[nH]1)c1ccc(Br)o1 | 2.3 | 1.4 | -2.4 | 61.3* | -3.8 | 1.1 | -2.4 | -10.6 | x
SMILES | SUMO1 PPI mod | LMPTP inh | DNMT1 block | Scp1 inh | NadD block | STEP inh | Scp-1 conf | Scp-1 MG ctr | Scp1 DSF
O=C1CC(NS(=O)(=O)c2cccs2)CN1c1cccc(F)c1 (centres undefined) | 3.8 | -1.0 | 0.6 | -4.9 | -8.6 | -0.8 | x | x | x
COC(=O)c1ccc(NC(=S)N2CCC(C(N)=O)CC2)cc1 | 3.1 | 0.6 | 0.1 | 68.3* | -0.6 | 10.0 | -6.2 | -7.3 | x
Cc1ccc(CNC(=O)c2cc(=O)c3cc(C)ccc3o2)cc1 | 11.7 | 28.7 | 2.1 | 60.5* | -7.3 | 24.4 | 19.8 | -15.1 | x
Cc1ccccc1NC(=O)C1c2cccc[n+]2CC(=O)N1c1c(C)cccc1C (centres undefined) | -1.6 | -1.1 | -13.6 | 89.2* | 25.1 | 2.7 | 91.4* | -9.0 | -0.4
COc1cc2c(cc1OC)C1(NCC2)C(=O)Nc2ccccc21 (centres undefined) | -3.6 | -0.1 | 0.4 | -2.4 | -0.2 | -2.5 | x | x | x
COc1ccc(CN2CCN(C(=O)Cn3nc(C(=O)O)c4ccccc4c3=O)CC2)cc1F | -13.2 | 0.2 | -0.4 | 56.9* | 0.3 | 0.3 | -4.3 | -10.6 | x
COc1ccc(-c2ccc3c(c2)S(=O)(=O)c2cccc(C(=O)N4CCN(c5ccccn5)CC4)c2C3=O)cc1OC | -19.3 | 7.4 | -8.6 | x | 14.7 | 4.4 | x | x | x
O=C(NCCc1ccccc1)c1ccc(-c2ccccc2C(F)(F)F)o1 | x | x | x | 96.8* | x | x | 20.1 | -27.2 | x
CCOc1ccc(NC(=O)c2cc3cc4ccc(OC)cc4nc3o2)cc1 | 1.0 | 22.4 | 46.6 | 54.9* | -4.8 | 31.7 | 40.9* | -10.1 | -7.2
CCCn1cc(S(=O)(=O)c2ccccc2)c(=O)c2cc(CC)ccc21 | 2.1 | -1.5 | 1.5 | 2.7 | 0.6 | -1.1 | x | x | x
Fc1ccc(Oc2ccnc(Cl)n2)c(Cl)c1 | x | x | x | 50.6* | x | x | -6.2 | -9.0 | x
COc1cc(Br)cc2cc(C(=O)N3CCN(C(=O)c4ccco4)CC3)c(=O)oc12 | -2.6 | 7.7 | 10.5 | 56.4* | 3.2 | 2.6 | -7.1 | -12.6 | x
CCCN(C(=O)CCNC(=O)c1ccc(Cl)cc1)c1c(N)n(Cc2ccccc2)c(=O)[nH]c1=O | -0.8 | -0.7 | 12.2 | 0.7 | 9.8 | -1.4 | x | x | x

High-throughput results deposited in PubChem BioAssay by Sanford-Burnham Center for Chemical Genomics.
